Results as given in ChEMBL document CHEMBL1152300, “Ligand specificity of constitutive androstane receptor as probed by induced-fit docking and mutagenesis” (J Med Chem, 2008).

Columns and labels:
[1] = target: T1, Nuclear receptor subfamily 1 group I member 3 (Mus musculus, UniProt O35627, L212A); experiment: Effect on nuclear co-repressor receptor binding to mouse CAR L212A mutant […] at 10 uM by yeast two-hybrid assay; assay type: cell-based; conditions: read-out: Activity
Procedure, shortened: (§1)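 Yeast two-hybrid: yeast expressing wild-type or mutant mouse CAR LBD plus SRC-1 or NCoR, selected on SD medium lacking Leu and Trp. Pooled colonies treated with DMSO or test chemical for 3.5 h. β-Galactosidase normalized to cell density. SRC-1 reference: wild-type + DMSO = 100. NCoR reference: 10 µM androstenol = 100. Mean ± SD, two independent determinations, each in triplicate.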

[2] = target: T2, Nuclear receptor subfamily 1 group I member 3 (Mus musculus, UniProt O35627, Y336A); experiment: Enhancement of steroid receptor coactivator 1 binding to mouse CAR Y336A mutant […] at 10 uM by yeast two-hybrid assay; assay type: cell-based; procedure, shortened: as §1
[3] = target: T3, Nuclear receptor subfamily 1 group I member 3 (Mus musculus, UniProt O35627, H213A); experiment: Effect on nuclear co-repressor receptor binding to mouse CAR H213A mutant […] at 10 uM by yeast two-hybrid assay; assay type: cell-based; conditions: read-out: Activity; procedure, shortened: as §1
[4] = target: T4, Nuclear receptor subfamily 1 group I member 3 (Mus musculus, UniProt O35627, N175A); experiment: Decrease in steroid receptor co-activator 1 binding to mouse CAR N175A mutant […] at 1 uM by yeast two-hybrid assay; assay type: cell-based; conditions: read-out: Activity
Procedure, shortened: (§2)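 Yeast expressing wild-type or mutant mouse CAR LBD plus SRC-1, selected on SD plates lacking leucine and tryptophan. Pooled colonies treated with DMSO or compound for 3.5 h. β-Galactosidase activity normalized to cell density. Reference is wild-type CAR + SRC-1 with DMSO (=100). Mean ± SD of two independent determinations, each in triplicate.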

[5] = target: T5, Nuclear receptor subfamily 1 group I member 3 (Mus musculus, UniProt O35627, T350A); experiment: Decrease in mouse CAR T350A mutant activation expressed in HEK293 cells at 1 uM by mammalian one-hybrid assay; assay type: cell-based; conditions: read-out: Activity
Procedure, shortened: (§3)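 GAL4 DBD fused to mouse CAR LBD (residues 118-358), wild type or point mutant, cotransfected with UASx4-tk-luc reporter and pCMVβ into HEK293 cells. Cells cultured with DMSO (0.1% v/v) or compound (final 1, 2 or 10 µM). Lysed 24 h post-transfection. Luciferase normalized to β-galactosidase, expressed relative to empty GAL4 vector (=1.0). Mean ± SD, three independent experiments.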

[6] = target: T6, Nuclear receptor subfamily 1 group I member 3 (Mus musculus, UniProt O35627, I252L); experiment: Activation of mouse CAR I252L mutant expressed in HEK293 cells at 1 uM by mammalian one-hybrid assay; assay type: cell-based; conditions: hek293, 1 µM; procedure, shortened: as §3
[7] = target: T3, Nuclear receptor subfamily 1 group I member 3; experiment: Effect on nuclear co-repressor receptor binding to mouse CAR H213A mutant […] at 1 uM by yeast two-hybrid assay; assay type: cell-based; conditions: read-out: Activity
Procedure, shortened: as §2, with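 “NCoR,” for “SRC-1,”, “10 µM androstenol” for “wild-type CAR + SRC-1 with DMSO”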

[8] = target: T1, Nuclear receptor subfamily 1 group I member 3; experiment: Activation of mouse CAR L212A mutant expressed in HEK293 cells at 1 uM by mammalian one-hybrid assay; assay type: cell-based; conditions: hek293, 1 µM; procedure, shortened: as §3
[9] = target: Nuclear receptor subfamily 1 group I member 3 (Mus musculus, UniProt O35627, L353A); experiment: Effect on nuclear co-repressor receptor binding to mouse CAR L353A mutant […] at 1 uM by yeast two-hybrid assay; assay type: cell-based; conditions: read-out: Activity
Procedure, shortened: as §2, with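 “NCoR,” for “SRC-1,”, “10 µM androstenol” for “wild-type CAR + SRC-1 with DMSO”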

[10] = target: Nuclear receptor subfamily 1 group I member 3 (Mus musculus, UniProt O35627, T350M); experiment: Decrease in mouse CAR T350M mutant activation expressed in HEK293 cells at 1 uM by mammalian one-hybrid assay; assay type: cell-based; conditions: read-out: Activity; procedure, shortened: as §3
[11] = target: T2, Nuclear receptor subfamily 1 group I member 3; conditions: HEK293, mouse
[12] = target: T7, Nuclear receptor subfamily 1 group I member 3 (Mus musculus, UniProt O35627, F171A); experiment: Decrease in nuclear co-repressor receptor binding to mouse CAR F171A mutant […] at 10 uM by yeast two-hybrid assay; assay type: cell-based; conditions: read-out: Activity
Procedure, shortened: as §2, with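 “NCoR,” for “SRC-1,”, “10 µM androstenol” for “wild-type CAR + SRC-1 with DMSO”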

[13] = target: T8, Nuclear receptor subfamily 1 group I member 3 (Mus musculus, UniProt O35627, L253F); experiment: Decrease in steroid receptor coactivator 1 binding to mouse CAR L253F mutant […] at 2 uM by yeast two-hybrid assay; assay type: cell-based; conditions: read-out: Activity; procedure, shortened: as §1
[14] = target: T9, Nuclear receptor subfamily 1 group I member 3 (Mus musculus, UniProt O35627, F171L); experiment: Effect on steroid receptor co-activator 1 binding to mouse CAR F171L mutant […] at 2 uM by yeast two-hybrid assay; assay type: cell-based; conditions: read-out: Activity; procedure, shortened: as §1
[15] = target: T4, Nuclear receptor subfamily 1 group I member 3; experiment: Decrease in nuclear co-repressor receptor binding to mouse CAR N175A mutant […] at 2 uM by yeast two-hybrid assay; assay type: cell-based; conditions: read-out: Activity; procedure, shortened: as §1
[16] = target: T7, Nuclear receptor subfamily 1 group I member 3; experiment: Effect on steroid receptor co-activator 1 binding to mouse CAR F171A mutant […] at 2 uM by yeast two-hybrid assay; assay type: cell-based; conditions: read-out: Activity; procedure, shortened: as §1
[17] = target: T9, Nuclear receptor subfamily 1 group I member 3; experiment: Enhancement of nuclear co-repressor receptor binding to mouse CAR F171L mutant […] at 2 uM by yeast two-hybrid assay; assay type: cell-based; procedure, shortened: as §1
[18] = target: T6, Nuclear receptor subfamily 1 group I member 3; experiment: Activation of mouse CAR I252L mutant expressed in HEK293 cells at 2 uM by mammalian one-hybrid assay; assay type: cell-based; conditions: hek293, 2 µM
Procedure, shortened: (§4)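 GAL4-DBD fused to mouse CAR LBD (residues 118-358), wild-type or point mutant, cotransfected with UASx4-tk-luc reporter and pCMVβ into HEK293 cells. Cells were exposed to final 1 µM, 2 µM or 10 µM test chemical, or 0.1% v/v DMSO, for 24 h after transfection. Luciferase was normalized to β-galactosidase and set against empty GAL4 vector (=1.0). Mean ± standard deviation, three independent experiments.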

[19] = target: T5, Nuclear receptor subfamily 1 group I member 3; experiment: Decrease in mouse CAR T350A mutant activation expressed in HEK293 cells at 2 uM by mammalian one-hybrid assay; assay type: cell-based; conditions: read-out: Activity; procedure, shortened: as §4
[20] = target: T8, Nuclear receptor subfamily 1 group I member 3; experiment: Decrease in nuclear co-repressor receptor binding to mouse CAR L253F mutant […] at 2 uM by yeast two-hybrid assay; assay type: cell-based; conditions: read-out: Activity; procedure, shortened: as §1
[21] = target: T5, Nuclear receptor subfamily 1 group I member 3; experiment: Decrease in steroid receptor coactivator 1 binding to mouse CAR T350A mutant […] at 2 uM by yeast two-hybrid assay; assay type: cell-based; conditions: read-out: Activity; procedure, shortened: as §1
[22] = target: Nuclear receptor subfamily 1 group I member 3 (Mus musculus, UniProt O35627, S251L); experiment: Decrease in mouse CAR S251L mutant activation expressed in HEK293 cells at 2 uM by mammalian one-hybrid assay; assay type: cell-based; conditions: read-out: Activity; procedure, shortened: as §4
[23] = target: T4, Nuclear receptor subfamily 1 group I member 3; experiment: Decrease in steroid receptor coactivator 1 binding to mouse CAR N175A mutant […] at 10 uM by yeast two-hybrid assay; assay type: cell-based; conditions: read-out: Activity; procedure, shortened: as §2
[24] = target: T2, Nuclear receptor subfamily 1 group I member 3; experiment: Activation of mouse CAR Y336A mutant expressed in HEK293 cells at 10 uM by mammalian one-hybrid assay; assay type: cell-based; conditions: hek293, 10 µM; procedure, shortened: as §3

T4 sequence (O35627 whole entry N175A, the tested form may be a part): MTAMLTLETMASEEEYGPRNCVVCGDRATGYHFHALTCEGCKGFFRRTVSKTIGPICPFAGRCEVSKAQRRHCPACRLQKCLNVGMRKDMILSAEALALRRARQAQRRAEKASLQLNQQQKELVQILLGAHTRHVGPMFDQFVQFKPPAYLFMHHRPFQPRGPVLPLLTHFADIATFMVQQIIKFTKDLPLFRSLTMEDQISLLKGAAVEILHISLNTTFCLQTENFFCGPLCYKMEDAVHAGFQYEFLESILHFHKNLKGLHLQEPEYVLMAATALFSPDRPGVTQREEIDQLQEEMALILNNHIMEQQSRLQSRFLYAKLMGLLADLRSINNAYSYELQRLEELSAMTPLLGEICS
T5 sequence (O35627 whole entry T350A, the tested form may be a part): as the sequence (O35627 whole entry N175A, the tested form may be a part) above, with A175N, T350A counted along it
T2 sequence (O35627 whole entry Y336A): as the sequence (O35627 whole entry N175A, the tested form may be a part) above, with A175N, Y336A counted along it
T9 sequence (O35627 whole entry F171L): as the sequence (O35627 whole entry N175A, the tested form may be a part) above, with F171L, A175N counted along it
T1 sequence (O35627 whole entry L212A, the tested form may be a part): as the sequence (O35627 whole entry N175A, the tested form may be a part) above, with A175N, L212A counted along it
T8 sequence (O35627 whole entry L253F): as the sequence (O35627 whole entry N175A, the tested form may be a part) above, with A175N, L253F counted along it
T7 sequence (O35627 whole entry F171A): as the sequence (O35627 whole entry N175A, the tested form may be a part) above, with F171A, A175N counted along it
T3 sequence (O35627 whole entry H213A): as the sequence (O35627 whole entry N175A, the tested form may be a part) above, with A175N, H213A counted along it
T6 sequence (O35627 whole entry I252L): as the sequence (O35627 whole entry N175A, the tested form may be a part) above, with A175N, I252L counted along it
Chain of Nuclear receptor subfamily 1 group I member 3 (Mus musculus, UniProt O35627, T350M) (O35627 whole entry T350M): as the sequence (O35627 whole entry N175A, the tested form may be a part) above, with A175N, T350M counted along it
Chain of Nuclear receptor subfamily 1 group I member 3 (Mus musculus, UniProt O35627, S251L) (O35627 whole entry S251L): as the sequence (O35627 whole entry N175A, the tested form may be a part) above, with A175N, S251L counted along it
Chain of Nuclear receptor subfamily 1 group I member 3 (Mus musculus, UniProt O35627, L353A) (O35627 whole entry L353A): as the sequence (O35627 whole entry N175A, the tested form may be a part) above, with A175N, L353A counted along it

## COc1ccc(C(=O)CCCc2ccccc2)cc1
[1]
  activity at 10 µM: < 50%

## COc1ccccc1CC(CC(=O)Cc1ccccc1)OC (centres undefined)
[2]
  Activity: > 150%
[3]
  activity at 10 µM: < 50%

## Clc1cnc(Oc2ccc(Oc3ncc(Cl)cc3Cl)cc2)c(Cl)c1
[4]
  inhibition at 1 µM: ≥ 50%
[5]
  inhibition at 1 µM: < 50%
[6]
  Activity: < 50%
[7]
  activity at 1 µM: < 50%
[8]
  Activity: < 50%
[9]
  activity at 1 µM: < 50%
[10]
  inhibition at 1 µM: 50%

## C[C@]12CC[C@@H](O)C[C@@H]1CC[C@@H]1[C@@H]2CC[C@]2(C)C=CC[C@@H]12 [ANDROSTENOL]
[11]
  activity at 10 µM: < 50%
[12]
  inhibition at 10 µM: ≥ 50%

## Clc1ccccc1C(c1ccccc1)(c1ccccc1)n1ccnc1 [CLOTRIMAZOLE]
[13]
  inhibition at 2 µM: ≥ 50%
[14]
  activity at 2 µM: ≥ 50%
[15]
  inhibition at 2 µM: < 50%
[16]
  activity at 2 µM: < 50%
[17]
  Activity: > 150%
[18]
  Activity: 50%
[19]
  inhibition at 2 µM: < 50%
[20]
  inhibition at 2 µM: ≥ 50%
[21]
  inhibition at 2 µM: ≥ 50%
[22]
  inhibition at 2 µM: < 50%

## COc1ccc(C(c2ccc(OC)cc2)C(Cl)(Cl)Cl)cc1 [METHOXYCHLOR]
[23]
  inhibition at 10 µM: ≥ 50%
[24]
  Activity: < 50%
